Results: ChEMBL document CHEMBL3860048 (J Med Chem, 2016)
Calls of active or inactive are those of the source. No cut-off for these calls is given here. Where a SMILES comes first, the peptide text is derived from it. [ ]: non-standard residue; d: D form. Phe(4-Cl) = N[C@@H](Cc1ccc(Cl)cc1)C(=O)O; Phe(3-F) = N[C@@H](Cc1cccc(F)c1)C(=O)O; Phe(2-F) = N[C@@H](Cc1ccccc1F)C(=O)O; Arg(Me) = CNC(=N)NCCC[C@H](N)C(=O)O; Pip = O=C(O)[C@@H]1CCCCN1; NMeA = CN[C@@H](C)C(=O)O; Thz = O=C(O)[C@@H]1CSCN1; dNMeA = CN[C@H](C)C(=O)O; Aze = O=C(O)[C@@H]1CCN1; 2Abz = Nc1ccccc1C(=O)O; Aib = CC(C)(N)C(=O)O; azaGly = NNC(=O)O; βAla = NCCC(=O)O; Sar = CNCC(=O)O

Experiments:
KiSS-1 receptor [1] = biological target: KiSS-1 receptor (Rattus norvegicus, UniProt Q924U1); assay: Agonist activity at rat KISS1R expressed in CHO/dhfr cells assessed as increase in intracellular Ca2+ levels measured for 180 secs by Fluo 3-AM dye based FLIPR assay; assay type: functional, cell-based
Sequence of KiSS-1 receptor (Rattus norvegicus, UniProt Q924U1) (Q924U1 whole entry): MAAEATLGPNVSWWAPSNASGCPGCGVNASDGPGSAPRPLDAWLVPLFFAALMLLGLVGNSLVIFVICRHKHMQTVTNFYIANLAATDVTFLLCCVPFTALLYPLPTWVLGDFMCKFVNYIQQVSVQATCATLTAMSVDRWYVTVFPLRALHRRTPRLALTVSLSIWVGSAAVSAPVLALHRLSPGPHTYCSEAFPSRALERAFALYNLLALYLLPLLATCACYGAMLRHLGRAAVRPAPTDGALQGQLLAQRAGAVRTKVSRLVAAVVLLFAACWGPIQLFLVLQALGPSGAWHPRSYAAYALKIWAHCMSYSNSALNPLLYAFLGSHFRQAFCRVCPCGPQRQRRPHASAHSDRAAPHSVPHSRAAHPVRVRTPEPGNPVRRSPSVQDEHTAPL

KiSS-1 receptor [2] = biological target: KiSS-1 receptor (Homo sapiens, UniProt Q969F8); assay: Agonist activity at human KISS1R expressed in CHO/dhfr cells assessed as increase in intracellular Ca2+ levels measured for 180 secs by Fluo 3-AM dye based FLIPR assay; assay type: functional, cell-based
Sequence of KiSS-1 receptor (Homo sapiens, UniProt Q969F8) (Q969F8 whole entry): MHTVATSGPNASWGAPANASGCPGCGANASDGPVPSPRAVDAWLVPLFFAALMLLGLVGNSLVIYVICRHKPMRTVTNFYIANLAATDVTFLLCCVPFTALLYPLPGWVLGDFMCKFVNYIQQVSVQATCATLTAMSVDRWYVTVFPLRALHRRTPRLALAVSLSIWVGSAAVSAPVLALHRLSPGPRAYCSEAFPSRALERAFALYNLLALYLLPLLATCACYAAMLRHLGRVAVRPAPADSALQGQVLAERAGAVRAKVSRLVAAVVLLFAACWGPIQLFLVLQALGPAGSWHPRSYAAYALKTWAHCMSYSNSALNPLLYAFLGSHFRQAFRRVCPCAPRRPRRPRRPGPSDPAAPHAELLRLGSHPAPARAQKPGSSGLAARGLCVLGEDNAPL
Outline: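 CHO cells expressing human KISS1R; FLIPR recording of ligand-induced [Ca2+]i rise over time. Maximum response taken and expressed as percent of the response to a maximal concentration of metastin(45-54). EC50 = concentration giving half-maximal mobilization, from nonlinear regression of smoothed data. Reported as ratio to the metastin(45-54) EC50.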

Rattus norvegicus = assay: Inhibition of testosterone levels in CD(SD) rat assessed as plasma testosterone level <0.04 ng/ml at 0.03 nmol/hr, sc administered continuously for 6 days through alzet osmotic pump measured after 6 days by radio-immunoassay; assay type: functional, organism-based

CNC(=N)NCCC[C@H](NC(=O)[C@H](CC(C)C)NC(=O)NNC(=O)[C@H](Cc1ccccc1)NC(=O)[C@@H](NC(=O)[C@H](CC(N)=O)NC(=O)c1ccccc1NC(=O)[C@@H](Cc1ccc(O)cc1)NC(C)=O)[C@@H](C)O)C(=O)N[C@@H](Cc1c[nH]c2ccccc12)C(N)=O (Ac-[dY][2Abz]NTF[azaGly]L[Arg(Me)]W-NH2)
EC50 (KiSS-1 receptor [1]): 47 nM
EC50 (KiSS-1 receptor [2]): 5.2 nM

CNC(=N)NCCC[C@H](NC(=O)[C@H](CC(C)C)NC(=O)NNC(=O)[C@H](Cc1cccc(F)c1)NC(=O)[C@@H](NC(=O)[C@H](CC(N)=O)NC(=O)C(C)(C)NC(=O)[C@@H](Cc1ccc(O)cc1)NC(C)=O)[C@@H](C)O)C(=O)N[C@@H](Cc1c[nH]c2ccccc12)C(N)=O (Ac-[dY][Aib]NT[Phe(3-F)][azaGly]L[Arg(Me)]W-NH2)
EC50 (KiSS-1 receptor [1]): 7 nM
EC50 (KiSS-1 receptor [2]): 1.2 nM

CNC(=N)NCCC[C@H](NC(=O)[C@H](CC(C)C)NC(=O)NNC(=O)[C@H](Cc1ccccc1)NC(=O)[C@@H](NC(=O)[C@H](CC(N)=O)NC(=O)[C@@H]1CCN1C(=O)[C@@H](Cc1ccc(O)cc1)NC(C)=O)[C@@H](C)O)C(=O)N[C@@H](Cc1c[nH]c2ccccc12)C(N)=O (Ac-[dY][Aze]NTF[azaGly]L[Arg(Me)]W-NH2)
EC50 (KiSS-1 receptor [1]): 16 nM
inhibition (Rattus norvegicus): Active
EC50 (KiSS-1 receptor [2]): 1.9 nM

CNC(=N)NCCC[C@H](NC(=O)[C@H](CC(C)C)NC(=O)NNC(=O)[C@H](Cc1ccccc1)NC(=O)[C@@H](NC(=O)[C@H](CC(N)=O)NC(=O)[C@H](C)N(C)C(=O)[C@@H](Cc1ccc(O)cc1)NC(C)=O)[C@@H](C)O)C(=O)N[C@@H](Cc1c[nH]c2ccccc12)C(N)=O (Ac-[dY][NMeA]NTF[azaGly]L[Arg(Me)]W-NH2)
EC50 (KiSS-1 receptor [1]): 43 nM
EC50 (KiSS-1 receptor [2]): 4.4 nM

CNC(=N)NCCC[C@H](NC(=O)[C@H](CC(C)C)NC(=O)NNC(=O)[C@H](Cc1ccccc1)NC(=O)[C@@H](NC(=O)[C@H](CC(N)=O)NC(=O)[C@@H]1CCCCN1C(=O)[C@@H](Cc1ccc(O)cc1)NC(C)=O)[C@@H](C)O)C(=O)N[C@@H](Cc1c[nH]c2ccccc12)C(N)=O (Ac-[dY][Pip]NTF[azaGly]L[Arg(Me)]W-NH2)
EC50 (KiSS-1 receptor [1]): 17 nM
EC50 (KiSS-1 receptor [2]): 2.8 nM

CNC(=N)NCCC[C@H](NC(=O)[C@H](CC(C)C)NC(=O)NNC(=O)[C@H](Cc1ccccc1)NC(=O)[C@@H](NC(=O)[C@H](CC(N)=O)NC(=O)CN(C)C(=O)[C@@H](Cc1ccc(O)cc1)NC(C)=O)[C@@H](C)O)C(=O)N[C@@H](Cc1c[nH]c2ccccc12)C(N)=O (Ac-[dY][Sar]NTF[azaGly]L[Arg(Me)]W-NH2)
EC50 (KiSS-1 receptor [1]): 20 nM
EC50 (KiSS-1 receptor [2]): 4.9 nM

CNC(=N)NCCC[C@H](NC(=O)[C@H](CC(C)C)NC(=O)NNC(=O)[C@H](Cc1ccccc1)NC(=O)[C@@H](NC(=O)[C@H](CC(N)=O)NC(=O)[C@@H]1CSCN1C(=O)[C@@H](Cc1ccc(O)cc1)NC(C)=O)[C@@H](C)O)C(=O)N[C@@H](Cc1c[nH]c2ccccc12)C(N)=O (Ac-[dY][Thz]NTF[azaGly]L[Arg(Me)]W-NH2)
EC50 (KiSS-1 receptor [1]): 23 nM
EC50 (KiSS-1 receptor [2]): 2.3 nM

CNC(=N)NCCC[C@H](NC(=O)[C@H](CC(C)C)NC(=O)NNC(=O)[C@H](Cc1ccccc1)NC(=O)[C@@H](NC(=O)[C@H](CC(N)=O)NC(=O)[C@@H](C)N(C)C(=O)[C@@H](Cc1ccc(O)cc1)NC(C)=O)[C@@H](C)O)C(=O)N[C@@H](Cc1c[nH]c2ccccc12)C(N)=O (Ac-[dY][dNMeA]NTF[azaGly]L[Arg(Me)]W-NH2)
EC50 (KiSS-1 receptor [1]): 7.3 nM
EC50 (KiSS-1 receptor [2]): 1.8 nM

CNC(=N)NCCC[C@H](NC(=O)[C@H](CC(C)C)NC(=O)NNC(=O)[C@H](Cc1ccccc1F)NC(=O)[C@@H](NC(=O)[C@H](CC(N)=O)NC(=O)[C@@H](Cc1c[nH]c2ccccc12)NC(=O)[C@@H](Cc1ccc(O)cc1)NC(C)=O)[C@@H](C)O)C(=O)N[C@@H](Cc1c[nH]c2ccccc12)C(N)=O (Ac-[dY][dW]NT[Phe(2-F)][azaGly]L[Arg(Me)]W-NH2)
EC50 (KiSS-1 receptor [1]): 1.8 nM
EC50 (KiSS-1 receptor [2]): 0.65 nM

CNC(=N)NCCC[C@H](NC(=O)[C@H](CC(C)C)NC(=O)NNC(=O)[C@H](Cc1cccc(F)c1)NC(=O)[C@@H](NC(=O)[C@H](CC(N)=O)NC(=O)[C@@H](Cc1c[nH]c2ccccc12)NC(=O)[C@@H](Cc1ccc(O)cc1)NC(C)=O)[C@@H](C)O)C(=O)N[C@@H](Cc1c[nH]c2ccccc12)C(N)=O (Ac-[dY][dW]NT[Phe(3-F)][azaGly]L[Arg(Me)]W-NH2)
EC50 (KiSS-1 receptor [1]): 4.8 nM
EC50 (KiSS-1 receptor [2]): 1.4 nM

CNC(=N)NCCC[C@H](NC(=O)[C@H](CC(C)C)NC(=O)NNC(=O)[C@H](Cc1ccc(Cl)cc1)NC(=O)[C@@H](NC(=O)[C@H](CC(N)=O)NC(=O)[C@@H](Cc1c[nH]c2ccccc12)NC(=O)[C@@H](Cc1ccc(O)cc1)NC(C)=O)[C@@H](C)O)C(=O)N[C@@H](Cc1c[nH]c2ccccc12)C(N)=O (Ac-[dY][dW]NT[Phe(4-Cl)][azaGly]L[Arg(Me)]W-NH2)
EC50 (KiSS-1 receptor [1]): 2.8 nM
EC50 (KiSS-1 receptor [2]): 0.56 nM

CNC(=N)NCCC[C@H](NC(=O)[C@H](CC(C)C)NC(=O)NNC(=O)[C@H](Cc1ccccc1)NC(=O)[C@@H](NC(=O)[C@H](CC(N)=O)NC(=O)CCNC(=O)[C@@H](Cc1ccc(O)cc1)NC(C)=O)[C@@H](C)O)C(=O)N[C@@H](Cc1c[nH]c2ccccc12)C(N)=O (Ac-[dY][βAla]NTF[azaGly]L[Arg(Me)]W-NH2)
EC50 (KiSS-1 receptor [1]): 11 nM
EC50 (KiSS-1 receptor [2]): 3.3 nM
